Results published in paper PMC11605122 (Nature Communications, 2024).

Legend:
body weight, HFD-fed = assay type: in vivo, mouse
[1] = MRI body composition, total/visceral fat, lean mass; assay type: in vivo, mouse
eWAT and iWAT weight = assay type: in vivo, mouse
plasma adiponectin = assay type: in vivo, mouse; conditions: DIO mice, 24 h post-injection
Procedure, shortened: (§1)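 Plasma ALT was read with Reflotron strips and plasma TGs by colorimetric assay. Serum FGF21 and plasma adiponectin and insulin were measured by ELISA.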

[2] = gene expression in mouse tissues/SVF; assay type: in vivo
plasma FFAs = assay type: in vivo, mouse; conditions: for plasma FFA elevation: DIO mice
eWAT, iWAT, BAT = assay: PKA Thr197 and HSL Ser660 phosphorylation; assay type: in vivo, mouse; conditions: DIO mice, G49
Procedure, shortened: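 Tissue lysates were cleared twice at 98,560 × g for 40 min at 4 °C; protein was measured by BCA. After transfer, loading was checked with Ponceau. Membranes were blocked with 6% skimmed milk in TBS-0.05% Tween-20 for 2 h at RT, then incubated with primary antibodies overnight at 4 °C.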

TUNEL analysis of eWAT = assay type: in vivo, mouse; conditions: 6 h post-G49
Procedure, shortened: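 Paraffin-embedded eWAT sections were stained with a fluorimetric DeadEnd TUNEL kit, mounted in fluorescent medium and imaged by confocal microscopy.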

[3] = intrahepatic triglyceride content; assay type: in vivo, mouse; conditions: DIO mice
[4] = liver-to-body weight ratio; assay type: in vivo, mouse; conditions: DIO mice, G49, 6 h
liver Cd11b+Ly6g+ cells = assay: liver neutrophils; assay type: in vivo, mouse; conditions: DIO mice, G49
Procedure, shortened: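 Liver non-parenchymal cells underwent ACK red-cell lysis (5 min, RT) and were washed in HBSS. They were stained 20 min at RT with CD45-FITC, CD11b-PECy7 and Ly6G-PE, then acquired on a FACSCanto II.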

energy expenditure = assay type: in vivo, mouse; conditions: DIO mice, G49, day 3, light and dark phases
Procedure, shortened: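 Mice entered metabolic cages 2 days before the first s.c. dose, which was given every 2 days. Indirect calorimetry parameters were then recorded for the following 3 days.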

[5] = fatty acid oxidation in liver tissue; assay type: in vivo, mouse; conditions: DIO mice, G49, 72 h
Procedure, shortened: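 Frozen liver (30 mg) was homogenised in cold STE buffer (25 mM Tris-HCl, sucrose, 1 mM EDTA, pH 7.4), sonicated 10 s and spun at 420 × g for 10 min at 4 °C. The supernatant was used for the oxidation reaction. Radioactive acid-soluble metabolites were counted by scintillation and expressed as nmol/g liver/h.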

[6] = tested on: primary mouse hepatocytes; assay: fatty acid oxidation and Cpt1a in primary mouse hepatocytes; assay type: cell-based; conditions: 500 nM G49, 16 h
Procedure, shortened: (§2)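 Primary hepatocytes came from non-fasted male C57BL/6J mice fed HFD for 12 weeks, with or without in vivo treatment, by two-step collagenase perfusion. Cells were spun at 60 × g, purified on isotonic Percoll (1:1) at 230 × g and seeded on collagen. They were cultured 24 h at 37 °C, 5% CO2 before exposure to the test compound.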

plasma/serum FGF21 = assay type: in vivo, mouse; conditions: DIO mice, G49
Procedure, shortened: as §1

[7] = tested on: primary mouse hepatocytes; assay: FGF21 release and gene expression in primary hepatocytes; assay type: cell-based; conditions: 500 nM G49, 16 h
Procedure, shortened: as §2

BAT skin temperature = assay type: in vivo, mouse
BAT, eWAT, iWAT = assay: UCP1 and TH protein; assay type: in vivo, mouse
BAT explants = assay: OCR in BAT explants; assay type: in vivo, mouse; conditions: BAT explants of mice treated with G49 for 3 days
Procedure, shortened: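 BAT explants came from DIO mice given test compound or vehicle for 72 h. OCR was run as a Seahorse Mito Stress assay with 2 µM oligomycin A, 2 µM FCCP, then 10 µM rotenone plus 10 µM antimycin. OCR (pmol/min) came from O2 tension over time.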

brown adipocytes [8] = assay: lipolysis in brown adipocytes; assay type: cell-based, mouse; conditions: G49, brown adipocytes, 500 nM, 4 h
brown adipocytes [9] = assay: thermogenic gene expression and UCP1 in brown adipocytes; assay type: cell-based, mouse; conditions: G49, brown adipocytes
Procedure, shortened: (§3)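 Brown preadipocytes were immortalised by retroviral SV40 Large T (20% FBS, 8 μg/mL polybrene, 48 h) at 70–80% confluence. Differentiation began with 2 days in induction medium (0.5 μM dexamethasone, 0.5 mM IBMX, indomethacin, 1 μM rosiglitazone).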

brown adipocytes [10] = assay: brown adipocytes treated with serum of G49-treated mice; assay type: cell-based, mouse; conditions: serum from mice receiving G49 for 72 h
Procedure, shortened: as §3

[11] = FGF21Alb-KO mice, G49 plus recombinant murine FGF21

Sequence: HSQGTFTSDYSKYLEEEAVRLFIC (40 kDa PEG) WLMNT-amide acetate salt [G49]
- body weight (body weight, HFD-fed; Adipoq−/− DIO mice, G49, 3–7 days): body weight stabilized in the period of 3–7 days in Adipoq^−/− mice
- body weight (body weight, HFD-fed; DIO female mice, G49, 1 week): Body weight loss in the absence of a reduction in cumulative food intake
- body weight (body weight, HFD-fed; DIO mice, G49 + Ex9-39 + GCGRant): failed to decrease body weight in the presence of both antagonists
- body weight loss (body weight, HFD-fed; DIO mice, G49 without ATGLi, 72 h): 11.8 ± 0.51%
- body weight loss (body weight, HFD-fed; DIO mice, G49 without antagonist, day 7 (antagonist experiment)): 23.2 ± 1.45%
- body weight (body weight, HFD-fed; FGF21Alb-KO mice, HFD, G49, 3–7 days): body weight stabilized in G49-treated FGF21^Alb-KO mice in the period of 3–7 days
- body weight (body weight, HFD-fed; UCP1−/− mice, HFD, G49, beyond 72 h): did not lose weight beyond this time-point
- effect in lean mice (body weight, HFD-fed; lean mice, G49): mild and changes were found only in the short-term body weight loss, the early lipolytic response and the reduction of eWAT
- body weight loss (body weight, HFD-fed; male DIO mice, G49 20 nmol/kg, 1 week): 6.9 ± 0.89%
- body weight loss (body weight, HFD-fed; male mice, normal cycle, G49, 1 week): 16.1 ± 0.72%
- body weight loss (body weight, HFD-fed; male mice, reversed light/dark cycle, G49, 1 week): 20.1 ± 0.49%
- visceral fat ([1]; Adipoq−/− mice, G49, 1 week, vs Adipoq+/+): lower reduction in visceral fat
- total and visceral adiposity ([1]; DIO mice, G49 + GCGRant, 6 h): abolished the acute effects of G49 in reducing total and visceral adiposity at 6 h post-injection
- adiposity, fat mass, eWAT and iWAT weight ([1]; DIO mice, G49 with antagonists, alone or in combination, day 7): its administration with antagonists, either alone or in combination, totally blocked this effect
- fat depots (eWAT, iWAT) (eWAT and iWAT weight; DIO mice, G49 + ATGLi, 72 h): without reduction in fat depots
- eWAT and iWAT depots (eWAT and iWAT weight; FGF21Alb-KO mice, G49, 1 week): a partial reduction of eWAT and iWAT depots
- plasma adiponectin, early (plasma adiponectin): increase in adiponectin was observed as early as 24 h post-injection
- hepatic Cpt1a and Ppara mRNAs ([2]; DIO mice, G49): concomitant increase in hepatic Cpt1a and Ppara mRNAs
- hepatic Srebf1 and Fasn mRNA ([2]; DIO mice, G49 + ATGLi, 6 h): Srebf1 and Fasn mRNAs were reduced
- liver Fgf21 mRNA upregulation ([2]; DIO mice, G49 + ATGLi, 72 h): G49-mediated Fgf21 mRNA upregulation in the liver was also abolished
- hepatic Fasn and Srebf1 mRNA ([2]; DIO mice, G49 + GCGRant, 6 h): reduced by the presence of GCGRant
- thermogenic-related genes in BAT ([2]; DIO mice, G49, 1 week): increase in thermogenic-related genes (Cpt1b, Dio2, CoxIVi1, Ucp1, Th, Fgf21)
- Th mRNA in BAT ([2]; DIO mice, G49 with blockade of GCGR): maintained G49-mediated increase in Th mRNA levels
- Fgf21 mRNA in BAT ([2]; FGF21Alb-KO mice, G49, 72 h): Fgf21 mRNA upregulation was not observed in BAT
- Fgf21 mRNA in eWAT and iWAT ([2]; FGF21Alb-KO mice, G49, 72 h): Fgf21 mRNA levels were upregulated in eWAT and iWAT
- Th and cytokine mRNA in SVF ([2]; SVF of eWAT, G49, 6 h and 24 h): an increase of Th mRNA at 6 h and a peak of Il14, Il10, and Il13 that declined at 24 h post-G49 treatment
- angiogenesis and beiging-related genes ([2]; eWAT, G49, 1 week): Increases in angiogenesis (Vegf) and beiging-related genes (Cidea, Prdm16, CoxIVi1, Ucp1, Th, Cpt1a)
- M2 markers and Th mRNA ([2]; eWAT, G49, 6 h): upregulated mRNA levels of M2 markers (Arg1, Il10, Tgfb) as well as Th
- Acta2, Tgfb, Mmp9 mRNA ([2]; eWAT, G49, 6 h and day 7): transient increase in Acta2, Tgfb, and Mmp9 mRNA levels that declined at day 7
- Srebf1 and Fasn mRNA ([2]; liver, DIO mice, G49, 6 h): both were elevated at 6 h post-G49 treatment
- plasma FFA elevation (plasma FFAs; G49 + Ex9-39, 6 h): retained its effect in elevating FFAs in the presence of Ex9-39
- plasma FFA elevation (plasma FFAs; G49 + GCGRant, 6 h): abolished the acute effects of G49 in reducing total and visceral adiposity at 6 h post-injection and FFA elevation
- plasma FFAs (plasma FFAs; UCP1−/− mice, G49, 6 h): showed elevations in FFAs (at 6 h)
- plasma FFAs (plasma FFAs; irradiated DIO mice, G49, 6 h): the elevation of FFAs was preserved
- plasma FFAs (plasma FFAs; lean Gcgr−/− mice, single injection of G49, 1–6 h): did not elevate plasma FFAs at 1–6 h in Gcgr^−/− mice
- lipolysis at 6 h and 1 h (plasma FFAs; lean or DIO mice, G49): increased lipolysis at 6 h, but not at 1 h post-injection
- PKA/HSL phosphorylation (lipolytic molecular signature) (eWAT, iWAT, BAT; BAT): not in brown adipose tissue (BAT)
- PKA/HSL phosphorylation (lipolytic molecular signature) (eWAT, iWAT, BAT; iWAT): also found in iWAT
- TUNEL positive cells (TUNEL analysis of eWAT): presence of TUNEL positive cells
- hepatic lipid overload ([3]; G49 + GCGRant, 6 h): hepatic lipid overload and ALT elevation were not observed
- liver triglycerides ([3]; G49, time course): elevated at 3–12 h post-injection, peaking at 6 h
- liver-to-body weight ratio [4]: an increase in lipid accumulation analyzed by H&E and oil-red O staining of liver sections, liver-to-body weight ratio, and alanine aminotransferase (ALT) activity
- hepatic neutrophil infiltration (liver Cd11b+Ly6g+ cells): an increase in hepatic neutrophil infiltration
- energy expenditure (energy expenditure): a significant increase in EE
- hepatic fatty acid oxidation [5]: concomitant increase in hepatic Cpt1a and Ppara mRNAs (Fig. 3J) and fatty acid oxidation (FAO)
- Cpt1a mRNA and FAO [6]: increased Cpt1a mRNA levels and FAO
- liver Fgf21 expression and FGF21 plasma levels (plasma/serum FGF21): reached significant increases at 12 h post-first G49 dose
- FGF21 release and Sir2 expression [7]: increased FGF21 levels released to the culture medium and Sir2 expression
- BAT temperature (BAT skin temperature; Adipoq−/− mice, G49): G49-mediated increase in BAT temperature was reduced
- BAT temperature (BAT skin temperature; DIO mice, G49 + ATGLi, 72 h): suppression of G49 effects on UCP1 expression and BAT temperature
- BAT temperature (BAT skin temperature; [11]): markedly increased UCP1 protein levels and BAT temperature
- BAT activation (BAT skin temperature; UCP1−/− mice, G49, 1 week): no features of BAT activation were found
- UCP1 protein (BAT, eWAT, iWAT; Adipoq−/− mice, G49): no increase in UCP1 protein levels was found
- UCP1 expression in BAT (BAT, eWAT, iWAT; DIO mice, G49 + ATGLi, 72 h): suppression of G49 effects on UCP1 expression and BAT temperature
- UCP1 protein in BAT (BAT, eWAT, iWAT; DIO mice, G49 + GCGRant): did not present an increase in UCP1 protein levels
- UCP1 and TH protein in BAT (BAT, eWAT, iWAT; DIO mice, G49, 1 week): increase in thermogenic-related genes (Cpt1b, Dio2, CoxIVi1, Ucp1, Th, Fgf21) and protein levels of UCP1 and TH in BAT
- UCP1 protein in BAT (BAT, eWAT, iWAT; FGF21Alb-KO mice, G49, 1 week): a lower effect of G49 in increasing in UCP1 protein levels in BAT
- UCP1 protein in BAT (BAT, eWAT, iWAT; [11]): markedly increased UCP1 protein levels and BAT temperature
- UCP1 and TH protein (BAT, eWAT, iWAT; eWAT, G49, 1 week): higher UCP1 and TH protein content
- UCP1 protein (BAT, eWAT, iWAT; iWAT, G49, 1 week): a similar improvement was found
- basal and maximal respiration (BAT explants): increased basal and maximal respiration in BAT explants
- lipolysis (brown adipocytes [8]): up-regulated lipolysis
- thermogenic gene expression and UCP1 protein (brown adipocytes [9]): up-regulated lipolysis, thermogenic gene expression (Ucp1, Ppargc1a, Sir2) and UCP1 protein levels in BA
- Ucp1 mRNA and UCP1 protein (brown adipocytes [10]): increased Ucp1 mRNA and UCP1 protein levels
